Only some compounds are listed: those with a hit (about 2.6% of all), similar ones and a draw of the others.
Wnt act: activates Wnt/beta-catenin signaling in a reporter cell assay. activator, plate reader. activation, % at 9.35 µM. actives 1.2% (n = 300,000); in the data active = activation above about 30%, passing the limit was not always enough; inconclusive = no clear call, values can overlap the other calls;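 also: 0% = neutral control wells and 100% = positive control wells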
MITF act: MITF TRPM1 promoter activation in melanoma cells; SK-MEL-5 TRPM1-promoter luciferase, 24 h; % of positive control, neutral wells = 0; activation, % at 12.5 µM; actives 0.75% (n = 300,000); AID 588334;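 active = mean activation of at least 80% with every replicate also reaching 80%; inconclusive = mean reaches 80% but some replicate falls short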;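 also: 0% = neutral control wells and 100% = parthenolide positive control wells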
esBAF inh: inhibitors of esBAF chromatin remodeling in mouse ES cells | Bmi1-luciferase knock-in reporter, 24 h; 100% = twice the neutral-well signal | reporter increase, % at 12.5 µM | actives 2% (n = 350,000) | AID 602393; in the data active = activation above about 40%; inconclusive = no clear call, values can overlap the other calls;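 also: 0% = median of the plate's neutral control wells and 100% = double that signal; a rise in the Bmi1 reporter signal indicates esBAF inhibition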
Xi reactivation: X-chromosome reactivation activator. XiGFP mouse fibroblasts, % GFP-positive cells imaging, 3 d; cells co-treated with 5-aza-dC sensitizer; scaled so ellipticine positive control = 100%. activation, % at 7.58 µM. actives 0.055% (n = 360,000). AID 743238;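 active = mean normalized replicate activation at least 10% and every replicate at or above 10%; inconclusive = only one of the two criteria met; inactive = mean below 10% and not all replicates reach 10%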;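 also: 0% = median of on-plate neutral control wells and 100% = ellipticine 6 µM median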
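System: SV40-immortalized XiGFP fibroblast cells, line 68-5-11 / Incubation: 3-day compound exposure, then 15 min fixation at room temperature / Compound: single concentration per compound, delivered by pin transfer / Buffer or medium: DMEM plus 5-aza-dC sensitizer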
Vif inh: inhibitors of HIV Vif. HEK293T cells, Vif self-association by quenched fluorescence, imaging, 24 h. inhibition, % at 7.49 µM. actives 0.35% (n = 340,000); in the data active = inhibition above about 50%, passing the limit was not always enough; inconclusive = no clear call, values can overlap the other calls; inactive = below about 31%
Active calls of the source: *; ? = inconclusive; · = not tested or not shown.

SMILES	Wnt act	MITF act	esBAF inh	Xi reactivation	Vif inh
COc1ccc(-c2csc(Nc3ncccc3C)n2)cc1	·	48.8	-8.5	·	6.8
CC(=O)c1ccc(NC(=O)c2cccc(NC(=O)c3ccccc3)c2)cc1	13.0	·	?	0.0	-0.2
CC(C)NC(=O)Nc1ccc2c(c1)C(=O)N([C@H](C)CO)C[C@H](C)[C@H](CN(C)C(=O)CCCN(C)C)OCCCC[C@H](C)O2	·	·	·	0.1	·
ON=C1c2ccccc2-c2ccc(Br)cc21	-1.2	0.9	3.8	0.3	-2.0
COc1cc(OC)cc(C(=O)NC2=NCCS2)c1	·	7.1	·	·	?
CCCCN1CC(O)=C(c2nc3ccccc3[nH]2)C1=N	22.4	65.4	58.5*	·	0.6
COc1cccc(-c2ccc([C@@H]3[C@H]4CN(C(=O)C5CCCCC5)CC(=O)N4[C@H]3CO)cc2)c1	·	·	·	0.0	·
COc1ccc(CCC(=O)Nc2nc3ccccc3[nH]2)cc1	·	39.9	46.0*	·	-4.0
O=C(COc1ccccc1Cl)c1ccc[nH]1	24.9	44.2	·	0.2	-5.6
Cc1nn(-c2ccccc2)c2nc(N)c(C#N)c(-c3ccc(C(C)(C)C)cc3)c12	-1.6	·	-2.5	0.1	0.7
CC(NC(=O)c1noc2c1CCCCC2)c1ccccc1 (centres undefined)	0.0	22.6	44.8*	0.5	-2.1
Cc1ccc(/C=N/Nc2ncnc3nc[nH]c23)cc1	47.0*	73.7	-0.4	0.3	7.9
O=C(C[C@H]1CC[C@@H](NS(=O)(=O)c2ccc(F)cc2)[C@H](CO)O1)NCc1ccccc1F	·	·	·	-0.1	·
Cc1cc(OCC(F)(F)C(F)(F)C(F)(F)C(F)F)nc(N)n1	29.3	·	49.9*	·	-3.0
COc1cccc2cc(NC(=O)C3CCCCC3)c(=O)oc12	·	110.4*	22.9	·	8.4
CCCN(C)C[C@H]1Oc2cc(C3=CCCCC3)ccc2S(=O)(=O)N([C@@H](C)CO)C[C@H]1C	·	·	-6.1	-0.7	·
c1ccc2sc(N3CCCCC3)nc2c1	16.5	47.3	48.9*	-0.1	24.2
Cc1ccc(NC(=O)CSc2nccn2Cc2ccco2)c(C)c1	36.9*	20.1	-41.0	0.9	20.6
COc1cccc2cc(C(=O)N3CCCCC3C)c(=O)oc12 (centres undefined)	·	-0.7	-3.5	·	·
CC(=O)COc1ccc(-c2csnn2)cc1	10.1	36.7	·	0.0	-1.6
CC(/C=N/NC(=O)c1cccs1)=C\c1ccccc1	9.8	98.5*	38.4	0.0	-11.6
COc1ccc(-c2csc(N3CCSCC3)n2)cc1	?	74.8	46.6*	0.4	7.6
CC1(Cc2ccc(Cl)c(Cl)c2)C(=O)Nc2ccc(S(=O)(=O)NC3CCCCC3)cc21 (centres undefined)	-1.4	·	9.0	0.3	·
C[C@H](O)C#Cc1cnc2c(c1)C(=O)N([C@@H](C)CO)C[C@@H](C)[C@H](CN(C)CC1CCCCC1)O2	·	·	·	0.2	·
O=Cc1s/c(=N\S(=O)(=O)c2ccccc2)n(CCCCl)c1Cl	-22.0	-96.1	·	2.9	57.2*
SMILES	Wnt act	MITF act	esBAF inh	Xi reactivation	Vif inh
N/C(CS(=O)(=O)c1ccccn1)=N\OC(=O)c1ccc(Cl)cc1	9.8	·	·	0.1	6.5
c1ccc2c(c1)OCC(c1nnc3sc(-c4ccc5c(c4)OCO5)nn13)O2 (centres undefined)	·	26.5	11.5	·	15.0
Cc1noc(C)c1S(=O)(=O)Nc1ccc2c(c1)C(=O)N([C@@H](C)CO)C[C@H](C)[C@@H](CN(C)S(=O)(=O)c1cn(C)cn1)OCCCC[C@@H](C)O2	·	·	1.7	0.0	·
CC(C)(C)C(=O)O/N=C(\N)c1ccc(-c2csnn2)cc1	53.2*	106.4*	84.2*	0.2	-0.1
O=C1CCN(Cc2ccccc2)C=C1c1ccc2ccccc2c1	43.7*	50.7	63.3*	0.0	-0.7
C[C@@H]1CN([C@@H](C)CO)C(=O)c2cc(N(C)C)ccc2O[C@@H](C)CCCCO[C@H]1CN(C)S(=O)(=O)c1cccs1	·	·	-0.5	0.0	·
NS(=O)(=O)c1ccc(NC(=O)COC(=O)c2ccc3c(c2)OCCO3)cc1	-1.0	-14.6	-7.1	0.1	17.0
COc1cccc(-c2cc3nc(NCc4cccnc4)n(C)c(=O)c3s2)c1	-0.3	·	45.7*	0.0	-24.9
C[C@@H]1CN([C@H](C)CO)C(=O)c2cccc(NC(=O)c3cnccn3)c2O[C@H]1CN(C)Cc1ccc(-c2ccccc2)cc1	·	·	1.5	-0.4	·

Screens: PubChem BioAssay, Broad Institute
